Drawing on ChEMBL document CHEMBL1125415, “Antihyperglycemic activity of novel substituted 3H-1,2,3,5-oxathiadiazole 2-oxides” (1992), this text covers Decrease for 34 compounds.

For assay [1], the system named is Mus musculus. As to the kind of experiment: Antihyperglycemic activity in mice at a dose of 20 mg/kg. The class given is functional. Put shortly:
(§1)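 Diabetic db/db mice, after exclusion of the five most extreme baseline glucose values, randomized into groups of equal mean plasma glucose, 4-6 per group. Oral dosing in 2% Tween 80/saline on afternoons of days 1-3 (fed), and day 4 after 3 h fast. Plasma glucose at 2 and 4 h post-dose; mean expressed as % change from day-1 baseline versus vehicle; ANOVA with one-sided Dunnett's test.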

Assay [2] has as its system Mus musculus. As to the kind of experiment: Antihyperglycemic activity in mice at a dose of 100 mg/kg. The class given is functional. Put shortly:
as §1

As to `O=S1NC(Cc2coc3ccc(Cl)cc23)=NO1` (stereo not given), the Decrease in the assay on Mus musculus [1] is on record as below -15%.

For the compound `O=S1NC(Cc2coc3cc(Cl)ccc23)=NO1` (stereo not given), the Decrease with Mus musculus [1] is recorded as below -15%; with Mus musculus [2] it was -22%.

Turning to `O=S1NC(CC2CCc3ccccc3C2)=NO1` (stereo not given), the Decrease in the assay with Mus musculus [1] was below -15%; in the assay on Mus musculus [2] it was -22%.

As to `O=S1NC(CC2=C(Cl)c3ccccc3CC2)=NO1` (stereo not given), the Decrease in the assay with Mus musculus [1] is -27%.

Regarding `O=S1NC(Cc2cc3ccccc3o2)=NO1` (stereo not given), the Decrease with Mus musculus [1] is below -15%; with Mus musculus [2], below 15%.

With `O=S1NC(Cc2cc3ccccc3s2)=NO1` (stereo not given), the values for the Decrease in the assay on Mus musculus [1] and with Mus musculus [2] were below -15% and -42%, respectively.

As for `O=S1NC(Cc2ccc3c(c2)CCCC3)=NO1` (stereo not given), the Decrease with Mus musculus [1] is on record as below -15%; in the assay on Mus musculus [2] it was below 15%.

With `O=S1NC(Cc2coc3c(Cl)cccc23)=NO1` (stereo not given), the values for the Decrease in the assay with Mus musculus [1] and with Mus musculus [2] were -26% and -54%, respectively.

In the case of `Cc1ccc(CC2=NOS(=O)N2)cc1C` (stereo not given), the Decrease is below -15% with Mus musculus [1] and below 15% in the assay with Mus musculus [2].

With `CC(C)(C)c1ccc(CC2=NOS(=O)N2)cc1` (stereo not given), the values for the Decrease in the assay on Mus musculus [1] and in the assay on Mus musculus [2] were below -15% and below 15%, respectively.

Regarding `O=S1NC(Cc2ccc(-c3ccccc3)cc2)=NO1` (stereo not given), the Decrease in the assay on Mus musculus [1] is listed as below -15%; with Mus musculus [2] it was below 15%.

Take `O=S1NC(Cc2cc3cc(Cl)ccc3s2)=NO1` (stereo not given): the Decrease with Mus musculus [1] was below -15%; in the assay on Mus musculus [2] it was -24%.

As for `O=S1NC(Cc2coc3ccc(Br)cc23)=NO1` (stereo not given), the Decrease in the assay on Mus musculus [1] was below -15%; with Mus musculus [2] it was below 15%.

Regarding `CC1(COc2ccc(CC3SC(=O)NC3=O)cc2)CCCCC1` (stereo not given) [CIGLITAZONE], the Decrease in the assay with Mus musculus [1] is below -15%; in the assay with Mus musculus [2] it was -29%.

Regarding `O=S1NC(Cc2cc3cc(Br)ccc3s2)=NO1` (stereo not given), the Decrease is -20% in the assay with Mus musculus [1] and -29% in the assay on Mus musculus [2].

`O=S1NC(Cc2cc3ccc(F)cc3o2)=NO1` (stereo not given): the Decrease in the assay on Mus musculus [1] is recorded as below -15%; with Mus musculus [2], -18%.

With `O=S1NC(Cc2ccc3ccccc3c2)=NO1` (stereo not given), the values for the Decrease in the assay on Mus musculus [1] and with Mus musculus [2] were -37% and -63%, respectively.

Take `O=S1NC(CC2=Cc3ccccc3CC2)=NO1` (stereo not given): the values for the Decrease in the assay with Mus musculus [1] and with Mus musculus [2] were -23% and -53%, respectively.

For `O=S1NC(CC2CCc3ccccc32)=NO1` (stereo not given), the Decrease with Mus musculus [1] is below -15%; with Mus musculus [2], below 15%.

For `O=S1NC(Cc2ccc(OCCc3ccccc3)cc2)=NO1` (stereo not given), the values for the Decrease in the assay on Mus musculus [1] and in the assay on Mus musculus [2] were below -15% and -56%, respectively.

With `O=S1NC(Cc2coc3ccccc23)=NO1` (stereo not given), the values for the Decrease in the assay on Mus musculus [1] and in the assay on Mus musculus [2] were below -15% and -28%, respectively.

Regarding `O=S1NC(Cc2cc3cc(Cl)ccc3o2)=NO1` (stereo not given), the Decrease with Mus musculus [1] is on record as below -15%; with Mus musculus [2] it was -23%.

With `O=S1NC(Cc2cc3cc(F)ccc3s2)=NO1` (stereo not given), the Decrease is below -15% in the assay with Mus musculus [1] and below 15% with Mus musculus [2].

With `O=S1NC(Cc2ccc(Br)cc2F)=NO1` (stereo not given), the results for the Decrease in the assay on Mus musculus [1] and with Mus musculus [2] were -17% and -28%, respectively.

`Cc1ccc2occ(CC3=NOS(=O)N3)c2c1` (stereo not given): the Decrease in the assay on Mus musculus [1] is on record as below -15%; in the assay on Mus musculus [2], -42%.

Consider `O=S1NC(Cc2cccc(Cl)c2)=NO1` (stereo not given), for which the Decrease with Mus musculus [1] is below -15%; in the assay with Mus musculus [2], -40%.

As to `O=S1NC(Cc2csc3ccccc23)=NO1` (stereo not given), the Decrease was below -15% with Mus musculus [1] and -30% in the assay on Mus musculus [2].

On to `O=S1NC(Cc2cccc(C(F)(F)F)c2)=NO1` (stereo not given), for which the Decrease in the assay on Mus musculus [1] is recorded as below -15%; in the assay with Mus musculus [2], -34%.

Regarding `O=S1NC(Cc2ccc3c(c2)CCC3)=NO1` (stereo not given), the Decrease is recorded as below -15% with Mus musculus [1] and below 15% in the assay on Mus musculus [2].

For `O=S1NC(Cc2cc3cc(F)ccc3o2)=NO1` (stereo not given), the results for the Decrease in the assay on Mus musculus [1] and in the assay with Mus musculus [2] were below -15% and -25%, respectively.

With `O=S1NC(Cc2c[nH]c3ccccc23)=NO1` (stereo not given), the Decrease was below -15% with Mus musculus [1] and -22% in the assay with Mus musculus [2].

As for `O=S1NC(Cc2coc3c(Cl)cc(Cl)cc23)=NO1` (stereo not given), the Decrease in the assay on Mus musculus [1] was below -15%; with Mus musculus [2], -29%.

For the compound `O=S1NC(Cc2ccc(OCc3ccccc3)cc2)=NO1` (stereo not given), the Decrease in the assay with Mus musculus [2] was below -15%.

Consider `O=S1NC(Cc2c[nH]c3ccc(Br)cc23)=NO1` (stereo not given), for which the results for the Decrease in the assay with Mus musculus [1] and with Mus musculus [2] were -22% and -30%, respectively.
